PPC-1+TRAIL kill = compounds killing PPC-1 cancer cells with TRAIL present (potentiator screen, no TRAIL-free arm) | PPC-1 cells + TRAIL, ATPLite viability luminescence | cell killing (% activity), % at 4 µM or 5 µM | 0.41% of 220,000 active;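 active means cell killing above 50% in the first pass at 4 µM, then a duplicate retest at 5 µM averaging 50% or more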;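 further: plate controls were cells with TRAIL plus DMSO for no effect and medium-only wells lacking cells for full effect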
FLuc inhib CS = inhibits firefly luciferase, flagging false hits in luciferase inhibition screens. P08659. ATPLite firefly luciferase biochemical luminescence, 10 min. inhibition, % at 10 µM. 1.5% of 200,000 active. AID 1006;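 active means inhibition above about 50% when tested at 10 µM, limit read from the data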
Target sequence (P08659 whole entry, looked up): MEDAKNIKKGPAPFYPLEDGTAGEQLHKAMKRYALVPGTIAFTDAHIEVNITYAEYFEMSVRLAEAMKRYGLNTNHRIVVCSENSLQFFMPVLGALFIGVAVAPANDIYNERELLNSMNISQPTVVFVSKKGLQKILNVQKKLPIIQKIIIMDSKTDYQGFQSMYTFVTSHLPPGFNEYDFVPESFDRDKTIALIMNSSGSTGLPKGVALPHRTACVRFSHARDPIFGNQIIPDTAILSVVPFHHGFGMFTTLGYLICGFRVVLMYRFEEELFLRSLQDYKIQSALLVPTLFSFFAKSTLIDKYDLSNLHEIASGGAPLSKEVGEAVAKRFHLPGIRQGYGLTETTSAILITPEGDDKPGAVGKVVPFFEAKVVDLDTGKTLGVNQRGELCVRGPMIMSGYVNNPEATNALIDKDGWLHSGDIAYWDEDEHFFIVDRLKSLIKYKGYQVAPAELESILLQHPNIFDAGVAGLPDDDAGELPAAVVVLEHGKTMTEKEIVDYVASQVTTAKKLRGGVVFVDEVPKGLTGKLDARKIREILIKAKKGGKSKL
TRAIL sens C8 = sensitizes caspase-8 expressing cells to TRAIL; NB7+C8 cells + TRAIL, ATPlite viability luminescence; inhibition (viability loss, TRAIL sensitization), % at 10 µM; 1% of 360,000 active; AID 624354;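 active means compounds causing at least 50% loss of cell viability in the single-dose screen, relative to plate controls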
FLuc act counter = affects firefly luciferase, flagging false hits in luciferase stimulation screens; P08659; activation factor at 10 µM; ATPlite luciferase biochemical, luminescence, 10 min; 0 = ATP-free wells, 1 = DMSO control; 200,000 tested, under 10 active;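 active means luciferase activation factor, scaled between plate controls, of at least 2 with compound at 10 µM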
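Material: Luciferase/luciferin reagent mix | Doses: Test compounds dosed from 2 mM stocks in 100% DMSO | Timing: 10 min incubation after luciferase reagent addition, room temperature | Measured by: Luminescence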
PPC1 cytotox = PPC-1 cell cytotoxicity | cytotoxicity, % at 5 µM | shares compounds with PPC-1+TRAIL kill | PPC-1 viability, ATPlite luminescence, overnight | 50% of 1,200 active | AID 1447;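 active means reconfirmed compounds whose average cytotoxicity reaches 50% or more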;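 further: 0% = DMSO-treated cells and 100% = wells holding medium but no cells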
* hit, by the source's call. A selection: hits, their analogues and other compounds. The true share with any hit is near 1.5%.

Screening COc1ccc(C/C(N)=N/OC(=O)c2cccc([N+](=O)[O-])c2)cc1 returned PPC-1+TRAIL kill 19, FLuc inhib CS -1, TRAIL sens C8 12 and FLuc act counter 1.
O=C(Nc1ccc2c(c1)CCC2)c1ccc(Br)o1 was read as PPC-1+TRAIL kill 27, FLuc inhib CS 35, TRAIL sens C8 18 and FLuc act counter 0.6.
CC(C=NNC(=O)C(=O)NN=CC(C)=Cc1ccccc1)=Cc1ccccc1 was read as TRAIL sens C8 15.
For COc1cc(N/N=C/c2ccc(N(C)C)cc2)ncn1 the results were PPC-1+TRAIL kill 69*, FLuc inhib CS 86*, TRAIL sens C8 77*, FLuc act counter 0.1 and PPC1 cytotox 69*.
`Cc1ccc2c(c1)sc(=NC(=O)c1cccs1)n2C` gave PPC-1+TRAIL kill 88*, FLuc inhib CS 95*, TRAIL sens C8 91*, FLuc act counter 0.1 and PPC1 cytotox 85*.
O=C(CN1C(=O)c2ccccc2S1(=O)=O)c1ccccc1 was read as PPC-1+TRAIL kill 20, FLuc inhib CS 3, TRAIL sens C8 29 and FLuc act counter 1.
Screening Cc1oc2c(c1C(=O)NCc1cccnc1)C(=O)c1ccccc1C2=O returned PPC-1+TRAIL kill 95*, FLuc inhib CS -6, FLuc act counter 1.1 and PPC1 cytotox 94*.
Screening O=C(/C=C/c1cccs1)Nc1nccs1 returned PPC-1+TRAIL kill 15, FLuc inhib CS 26, TRAIL sens C8 23 and FLuc act counter 0.7.
COC(=O)c1ccc2nc(NC(=O)C(C)(C)C)sc2c1 was read as PPC-1+TRAIL kill 85*, FLuc inhib CS 95*, TRAIL sens C8 90*, FLuc act counter 0 and PPC1 cytotox 86*.
For CC(c1ccco1)N(C(=O)COc1ccc(Cl)cc1Cl)c1ccccn1 (centres undefined) the results were PPC-1+TRAIL kill 14, FLuc inhib CS 33, TRAIL sens C8 57*, FLuc act counter 0.7 and PPC1 cytotox 4.
CSc1nc(C)cc(SCC(=O)Nc2ccccc2)n1 was read as PPC-1+TRAIL kill -8, FLuc inhib CS 3, TRAIL sens C8 -2, FLuc act counter 1 and PPC1 cytotox -14.
Screening Cn1nc(C(=O)Nc2cccc(Cl)c2)cc1C(=O)Nc1cccc(Cl)c1 returned TRAIL sens C8 0.
Screening Cc1cccc(NC(=O)c2cc3ccccc3o2)c1 returned PPC-1+TRAIL kill 36, FLuc inhib CS 66*, TRAIL sens C8 44 and FLuc act counter 0.3.
Cc1ccc(NC(=O)Nc2ccccc2CC[N+](=O)[O-])cc1 was read as PPC-1+TRAIL kill 16, FLuc inhib CS 7, TRAIL sens C8 6 and FLuc act counter 0.9.
O=C(c1ccco1)N1CCN(c2ncnc3c2cnn3-c2ccccc2)CC1 was read as PPC-1+TRAIL kill 4, FLuc inhib CS -4, TRAIL sens C8 -2, FLuc act counter 1 and PPC1 cytotox 5.
COc1cccc2c1C(=O)O/C2=C/c1ccc2c(c1)OCO2 was read as PPC-1+TRAIL kill 38, FLuc inhib CS 85*, TRAIL sens C8 63*, FLuc act counter 0.2 and PPC1 cytotox 41.
`CCOC(=O)Nc1ccc(C)cc1Br` gave PPC-1+TRAIL kill 6, FLuc inhib CS -3, TRAIL sens C8 -19 and FLuc act counter 1.
Screening Cc1ccc(CNC(=O)C2(C)Oc3ccccc3NC2=O)cc1 (centres undefined) returned PPC-1+TRAIL kill 1, FLuc inhib CS -5, TRAIL sens C8 2, FLuc act counter 1.1 and PPC1 cytotox 4.
`Cc1nn(-c2ccccc2)c(C)c1-c1nnc(C(F)(F)F)o1` gave TRAIL sens C8 -31.
`COc1ccc(C(=O)CCC(=O)Nc2cc(Cl)c(O)c(Cl)c2)cc1` gave TRAIL sens C8 -6.
O=C(N/N=C/c1c(O)ccc2ccccc12)c1[nH]ncc1Br was read as PPC-1+TRAIL kill 41, FLuc inhib CS 7, TRAIL sens C8 22 and FLuc act counter 0.9.
`CCc1nn(CC(=O)N2CCN(c3ccc(OC)cc3)CC2)c(=O)c2cc3occc3n12` gave TRAIL sens C8 -2.
`COc1ccc(S(=O)(=O)N2CCc3ccccc32)cc1C(=O)Nc1ccc(NC(C)=O)cc1` gave TRAIL sens C8 16.

Bioassay records: PubChem, Sanford-Burnham Center for Chemical Genomics
